{
  "source": "paper PMC2229406",
  "about": "(The Journal of General Physiology, 1998)",
  "key": {"[1]": {"test_system": "sheep cardiac ryanodine receptor (RyR) channel", "conditions": "ref Tinker et al., 1996, cited from earlier work"}, "[2]": {"test_system": "sheep cardiac ryanodine receptor (RyR) channel", "assay_type": "biochemical", "summary_of_the_method": "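CHAPS-solubilized RyR from sheep ventricular heavy SR (30/40% sucrose interface) was reconstituted into liposomes and fused into phosphatidylethanolamine/n-decane bilayers. Both chambers held 610 mM K+, 20 mM HEPES pH 7.4 and 10 μM contaminant Ca2+, with 100 μM EMD 41000 cis. Single channels only, at 21 ± 2°C. Ryanoid added cytosolically; steady-state runs ≥6 min at +40 mV. Pmod = modified/(modified+unmodified) time; single-site nonlinear regression; mean ± SEM.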"}, "[3]": {"conditions": "+40 mV, 500 nM cytosolic, 20 min recording, single exponential fit"}},
  "note": "pKd: −log10 of the molar value. Where “and” joins values, the source holds several entries; their conditions need not be identical. Equal values may be shown once. Read-outs that look alike come from different tables or passages of the source.",
  "data": [
    {"molecule": "CC(C)[C@@]1(O)[C@@H](O)[C@@]2(O)[C@@]3(C)C[C@]4(O)O[C@@]5([C@H](O)[C@@H](C)CC[C@]35O)[C@@]2(O)[C@]14C", "note": "[ryanodol]", "values": [
      {"measurement": "voltage dependence of channel modification", "setting": "[1]; +60 vs −60 mV", "value": "more likely to occur and are longer lasting at a holding potential of +60 than −60 mV"},
      {"measurement": "amplitude of reduced conductance state, of the normal unmodified conductance", "setting": "[1]", "value": "~70", "unit": "%"}
    ]},
    {"molecule": "21-amino-9α-hydroxy-ryanodine", "values": [
      {"measurement": "mean P o ± SEM in unmodified periods", "setting": "[2]; 50 nM ryanoid, +40 mV, n = 5", "value": "0.62 ± 0.15"},
      {"measurement": "mean P o ± SEM in unmodified periods", "setting": "[2]; 100 nM ryanoid, +40 mV, n = 5", "value": "0.71 ± 0.16"},
      {"measurement": "mean P o ± SEM in unmodified periods", "setting": "[2]; 300 nM ryanoid, +40 mV, n = 5", "value": "0.70 ± 0.16"},
      {"measurement": "modification of channel function, luminal addition", "setting": "[2]; 500 nM at the luminal face, +60 or −60 mV, n = 6", "value": "no modification of gating or conductance"},
      {"measurement": "total valency / total voltage dependence (z on + z off)", "setting": "[2]; 500 nM cytosolic", "value": "1.98 and 2"},
      {"measurement": "interaction with the channel at −60 mV", "setting": "[2]; 500 nM cytosolic, −60 mV", "value": "no discernible modified-conductance events"},
      {"measurement": "mean P o ± SEM in unmodified periods", "setting": "[2]; 500 nM ryanoid, +40 mV, n = 5", "value": "0.56 ± 0.16"},
      {"measurement": "k on, intercept of regression line vs P o", "setting": "[2]; 700 nM cytosolic, +40 mV", "value": "0.02 ± 0.02", "unit": "s⁻¹"},
      {"measurement": "k on, slope vs P o", "setting": "[2]; 700 nM cytosolic, +40 mV, range P o = 0–1", "value": "0.97 ± 0.05", "unit": "s⁻¹"},
      {"measurement": "mean P o ± SEM in unmodified periods", "setting": "[2]; 700 nM ryanoid, +40 mV, n = 4", "value": "0.73 ± 0.15"},
      {"measurement": "mean P o ± SEM in unmodified periods", "setting": "[2]; 900 nM ryanoid, +40 mV, n = 4", "value": "0.73 ± 0.15"},
      {"measurement": "mean dwell time in the modified state (τmod)", "setting": "[2]; [3]", "value": 4.21, "unit": "s"},
      {"measurement": "mean dwell time in the unmodified state (τunmod)", "setting": "[2]; [3]", "value": 0.95, "unit": "s"},
      {"measurement": "K d from P mod vs concentration", "setting": "[2]; +40 mV, 50-900 nM cytosolic, single-site binding scheme, nonlinear regression", "value": 105, "unit": "nM"},
      {"measurement": "apparent rate constant for dissociation, mean value", "setting": "[2]; +40 mV, independent of concentration", "value": "0.24 ± 0.01", "unit": "s⁻¹"},
      {"measurement": "z, voltage dependence of occurrence of the modified state", "setting": "[2]; Boltzmann fit of P mod vs holding potential, 500 nM cytosolic", "value": 2.16},
      {"measurement": "Hill slope", "setting": "[2]; P mod vs concentration, +40 mV", "value": 0.99},
      {"measurement": "slope of ln(rate constant) vs ln(concentration)", "setting": "[2]; association, +40 mV", "value": 0.975},
      {"measurement": "modified conductance", "setting": "[2]; cursors at center of noise, 610 mM K+, SEM, n = 14", "value": "354 ± 6", "unit": "pS"},
      {"measurement": "mean fractional conductance ± SEM", "setting": "[2]; holding potential 20 mV, n = 10", "value": "0.438 ± 0.004"},
      {"measurement": "mean fractional conductance ± SEM", "setting": "[2]; holding potential 40 mV, n = 10", "value": "0.440 ± 0.003"},
      {"measurement": "mean fractional conductance ± SEM", "setting": "[2]; holding potential 60 mV, n = 10", "value": "0.462 ± 0.003"},
      {"measurement": "mean P o ± SEM in unmodified periods", "setting": "[2]; holding potential +20 mV, 500 nM ryanoid, n = 7", "value": "0.65 ± 0.09"},
      {"measurement": "mean P o ± SEM in unmodified periods", "setting": "[2]; holding potential +40 mV, 500 nM ryanoid, n = 7", "value": "0.69 ± 0.09"},
      {"measurement": "mean P o ± SEM in unmodified periods", "setting": "[2]; holding potential +60 mV, 500 nM ryanoid, n = 7", "value": "0.45 ± 0.06"},
      {"measurement": "mean P o ± SEM in unmodified periods", "setting": "[2]; holding potential −20 mV, 500 nM ryanoid, n = 6", "value": "0.62 ± 0.15"},
      {"measurement": "mean fractional conductance ± SEM", "setting": "[2]; holding potential −20 mV, n = 10", "value": "0.437 ± 0.005"},
      {"measurement": "mean P o ± SEM in unmodified periods", "setting": "[2]; holding potential −40 mV, 500 nM ryanoid, n = 5", "value": "0.73 ± 0.13"},
      {"measurement": "mean fractional conductance ± SEM", "setting": "[2]; holding potential −40 mV, n = 6", "value": "0.442 ± 0.002"},
      {"measurement": "mean P o ± SEM in unmodified periods", "setting": "[2]; holding potential −60 mV, 500 nM ryanoid, n = 5", "value": "0.78 ± 0.17"},
      {"measurement": "fractional conductance", "setting": "[2]; modified conductance as proportion of unmodified conductance (813 pS)", "value": 0.44},
      {"measurement": "pKd", "setting": "[2]; read-out: apparent K d derived from the rate constants, +40 mV", "value": 6.95},
      {"measurement": "z off", "setting": "[2]; slope of ln(K off) vs holding potential, 500 nM cytosolic", "value": 0.87},
      {"measurement": "z on", "setting": "[2]; slope of ln(K on) vs holding potential, 500 nM cytosolic", "value": 1.11}
    ]}
  ]
}
